The list is not random: actives were taken first. Their share in the collection is about 2.4%.
JMJD2C inh – inhibitors of human GASC-1 (JMJD2C) demethylase. GST-JMJD2C(1-420) H3K9me3 demethylation, DELFIA europium. inhibition, % at 2.35 µM. 330,000 compounds, 0.069% hits. AID 2099;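 active means more than half of a compound's replicate wells show inhibition beyond 50%, single wells judged on their own value; inconclusive means some, but no more than half, of replicates pass 50% inhibition; inactive means no replicate passes 50% inhibition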;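 further: signal counts dimethyl H3K9 product captured on neutravidin plate; 0% = median of DMSO wells and 100% = 0.3 times that DMSO median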
Cardio protect – modulators protecting cardiomyocytes from myocardial damage | H9c2 cardiomyocytes, H2O2 injury protection, ATPLite, 2 h | AID 588492 | protection from H2O2 cell death, % at 20 µM | 360,000 compounds, 0.63% hits;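 active means compounds giving at least 50% protection of heart cells from peroxide-induced death in the single-dose screen, raw or plate-pattern-corrected value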;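 further: 0% = DMSO wells with peroxide and 100% = DMSO wells without peroxide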
T cruzi inh – T. cruzi replication inhibition. T. cruzi beta-gal in NIH3T3, luminescence, 90 h. inhibition, % (test concentration not listed). 300,000 compounds, 1.4% hits. AID 1885;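 active means mean inhibition across valid replicates above about 55%, limit read from the data; inconclusive means mean below that limit but half or more replicates reach it; inactive means mean below it, under half of replicates reach it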;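 further: signal also drops with host cell toxicity which is not excluded here; 0% = plate median of DMSO wells and 100% = zero luminescence signal; higher percent means less beta-gal luminescence so fewer parasites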
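Assay system: NIH/3T3 host cells with β-galactosidase reporter T. cruzi; input: 5,000 host fibroblasts per well; compound: single 50 nL compound addition per well in DMSO; timing: ≥90 h infection period, 3 h prior cell attachment; measured by: GalScreen β-gal luminescence, detergent lysis, 60 min; evaluation: percent inhibition of parasite-derived β-gal signal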
pCIP destab – lowers stability of the mouse p/CIP coactivator protein; F442A p/CIP-EGFP cells, EGFP fluorescence, 16 h; decrease of EGFP signal, % at 10 µM; 290,000 compounds, 0.01% hits;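 active means EGFP signal decrease of at least 30% at 10 µM or well 3 SD below plate mean, unless failing retest; inactive means the rest, including hits failing retest or dose response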
Target sequence (Q05BA5 1-1403): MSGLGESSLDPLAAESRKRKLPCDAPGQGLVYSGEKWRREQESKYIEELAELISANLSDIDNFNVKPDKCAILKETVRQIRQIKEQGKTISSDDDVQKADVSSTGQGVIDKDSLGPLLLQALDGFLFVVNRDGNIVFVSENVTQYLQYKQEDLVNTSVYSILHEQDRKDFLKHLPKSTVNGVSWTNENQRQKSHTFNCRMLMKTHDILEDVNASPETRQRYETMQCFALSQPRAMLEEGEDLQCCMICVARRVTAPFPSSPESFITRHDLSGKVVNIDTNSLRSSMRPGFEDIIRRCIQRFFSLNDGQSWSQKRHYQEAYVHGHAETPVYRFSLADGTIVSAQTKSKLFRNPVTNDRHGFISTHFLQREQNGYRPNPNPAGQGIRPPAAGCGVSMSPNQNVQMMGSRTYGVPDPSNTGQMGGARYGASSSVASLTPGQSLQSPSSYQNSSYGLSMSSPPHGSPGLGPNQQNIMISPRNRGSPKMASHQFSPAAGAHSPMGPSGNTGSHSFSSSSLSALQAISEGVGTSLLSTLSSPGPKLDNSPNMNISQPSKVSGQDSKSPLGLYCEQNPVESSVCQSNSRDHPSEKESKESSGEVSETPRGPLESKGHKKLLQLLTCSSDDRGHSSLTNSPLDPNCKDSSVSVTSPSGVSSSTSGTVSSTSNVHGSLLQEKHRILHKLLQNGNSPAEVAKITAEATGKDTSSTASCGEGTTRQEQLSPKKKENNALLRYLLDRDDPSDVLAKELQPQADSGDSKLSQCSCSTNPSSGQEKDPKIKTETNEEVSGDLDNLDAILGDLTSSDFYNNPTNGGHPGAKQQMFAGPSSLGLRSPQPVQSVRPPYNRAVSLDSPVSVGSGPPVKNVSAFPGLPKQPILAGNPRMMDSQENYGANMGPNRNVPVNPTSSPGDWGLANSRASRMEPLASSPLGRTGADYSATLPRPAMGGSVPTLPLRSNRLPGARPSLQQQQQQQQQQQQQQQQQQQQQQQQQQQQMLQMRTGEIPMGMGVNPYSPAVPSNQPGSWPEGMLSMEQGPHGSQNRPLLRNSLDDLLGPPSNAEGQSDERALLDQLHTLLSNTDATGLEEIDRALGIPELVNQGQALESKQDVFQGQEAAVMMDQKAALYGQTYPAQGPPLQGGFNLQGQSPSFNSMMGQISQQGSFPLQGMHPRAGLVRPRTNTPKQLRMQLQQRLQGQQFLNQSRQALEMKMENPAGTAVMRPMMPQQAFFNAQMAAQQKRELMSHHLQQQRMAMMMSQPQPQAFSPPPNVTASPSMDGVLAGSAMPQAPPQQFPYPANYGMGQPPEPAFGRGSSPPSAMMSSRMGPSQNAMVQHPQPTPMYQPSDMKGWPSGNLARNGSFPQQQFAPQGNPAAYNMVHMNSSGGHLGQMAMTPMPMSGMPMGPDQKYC
PP5 inh – PP5 (human) phosphatase inhibition. P53041. purified PP5c, OMFP substrate fluorescence. inhibition, % at 6.7 µM. 320,000 compounds, 0.18% hits. AID 1987;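 active means inhibition above the campaign's mean inhibition across all tested compounds plus 3 SD, cut at about 9.5% in these data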;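 further: 0% = DMSO only and 100% = 100 µM cantharidin control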
CTSL1 counter – blocks F. hepatica cathepsin L1 in PFM18AAP counter-screen; recombinant F. hepatica cathepsin L1, Z-Leu-Arg-MCA fluorescence; inhibition, % at 5.96 µM; 300,000 compounds, 0.49% hits; AID 1906;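 active means inhibition above the mean of all tested compounds plus 3 SD, set per screening campaign, cut at about 17% in these data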;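 further: 0% = plate median of test compound wells and 100% = 1 µM Z-Phe-Ala-diazomethylketone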
An asterisk follows results filed as active; i = inactive; ? = inconclusive; . = no result given.

SMILES | JMJD2C inh | Cardio protect | T cruzi inh | pCIP destab | PP5 inh | CTSL1 counter
CC(C)CC(=O)Nc1ccc(C(=O)COC(=O)C2CC(=O)N(Cc3ccccc3)C2)cc1 (configuration not stated) | . | 4 | . | . | 2 | .
Cc1ccc(C(=O)NNC(=S)NC(=O)c2ccc(Cl)cc2Cl)cc1 | 79 | 54* | -9 | 0 | 1 | 2
COc1cccc(/C=N/NC(=O)CSc2ccccc2C)c1O | -8 | 53* | -3 | -9 | 0 | 1
CC(C)N1CC(C(=O)Nc2ccc(Br)c(Cl)c2)CC1=O (configuration not stated) | 69* | 6 | -12 | 2 | 0 | 5
O=C(/C=C/c1cccc([N+](=O)[O-])c1)Nc1cccc(NC(=O)c2ccco2)c1 | 8 | 34 | -65 | 3 | 4 | 5
N#Cc1ccccc1S(=O)(=O)N1CCN(C(=O)C2CCC2)CC1 | -8 | -1 | -15 | . | -1 | -1
Fc1cccc(Cc2c(C3CCCCC3)nc3ccc(Br)cn23)c1 | . | -6 | . | . | . | .
CCCCNC(=S)N(CCN(CC)CC)Cc1cc2cc3c(cc2[nH]c1=O)OCCO3 | 2 | 5 | 15 | -18 | -9 | 18*
CC1CCc2nc3ccccc3c(C(=O)OCC(=O)N3CCc4ccccc43)c2C1 (configuration not stated) | 4 | 29 | 43 | -10 | 1 | 3
Cc1ccc(C(=O)OCC(=O)NC2CCCCCC2)c(C)c1 | . | -8 | . | . | . | .
COc1ccccc1N(C(=O)c1ccco1)C(C(=O)NC1CCCC1)c1ccc(N2CCOCC2)cc1 (configuration not stated) | -11 | 1 | 2 | -3 | -2 | 6
COc1ccc(-c2cc(C#N)nc(N3CCNCC3)n2)cc1 | 0 | 1 | 57* | -5 | 3 | 1
O=C(CCNC(=O)c1ccc(Br)cc1)Nc1ccc(S(=O)(=O)N2CCOCC2)cc1 | 22 | 1 | . | . | . | .
COc1ccc(N=C2S/C(=C\c3ccc(N4CCOCC4)o3)C(=O)N2CCc2c[nH]c3ccccc23)cc1 | i | -16 | 56* | -28 | 2 | -7
O=C(Nc1cccc(NC(=O)c2ccc([N+](=O)[O-])o2)c1)c1ccco1 | -6 | 57* | 21 | -9 | 3 | 8
COc1cc(/C=N/NC(N)=S)ccc1OCC(=O)N1CCOCC1 | 0 | 1 | -6 | -14 | -1 | 18*
COc1ccc(/C=C(/NC(=O)c2ccc(C)cc2)C(=O)NCC2CCCO2)cc1 (configuration not stated) | -2 | 3 | -5 | 6 | 1 | 2
CC(=O)Nc1ccc(S(=O)(=O)N2CCN(c3ccc(C)c(Cl)c3)CC2)cc1 | -4 | -21 | -1 | -8 | 4 | 20*
CCOC(=O)N1CCC(N2Cc3cccc(C(=O)Nc4ccc(OC)c(OC)c4)c3C2=O)CC1 | 14 | 50* | 19 | -5 | -2 | 4
CC(C)N1CCN(Cc2ccc(-c3ccccc3)cc2)CC1CCO (configuration not stated) | 12 | 2 | 35 | -1 | 0 | 0
O=C(Cn1nc(-c2nn(CC(=O)c3ccccc3)c3[n+]2CCCCC3)[n+]2c1CCCCC2)c1ccccc1 | -3 | 5 | 9 | -3 | -1 | 1
O=C(NCCc1nnc2ccc(NCCCN3CCOCC3)nn12)c1ccccc1F | -1 | 0 | -11 | -2 | -4 | 1
COc1ccc(S(=O)(=O)N2CCOC2CNC(=O)C(=O)NCCCN2CCOCC2)cc1OC (configuration not stated) | -3 | -5 | -25 | 8 | 1 | -3
O=C(N/N=C/c1ccccc1C(=O)O)c1cccc(S(=O)(=O)N2CCCCC2)c1 | 2 | -6 | . | . | 1 | .
COc1ccc(CCN/C=C2/CC(=O)NC2=O)cc1OC | 2 | -6 | 1 | -5 | 2 | 25*
SMILES | JMJD2C inh | Cardio protect | T cruzi inh | pCIP destab | PP5 inh | CTSL1 counter
COc1ccc(/C=N/NC(=O)c2cc(-c3ccc4c(c3)OCO4)n[nH]2)cc1OC | 2 | 65* | -12 | -5 | 1 | 6
CC(C)[C@]1(c2ccc(Cl)cc2)ON(c2ccccc2C(F)(F)F)C1=O | 3 | . | . | . | 0 | .
COc1ccc(C2CC(c3ccccc3)=NN2C(=O)COC(=O)CNC(=O)c2ccccc2)cc1 (configuration not stated) | 1 | 4 | 6 | 7 | 6 | 31*
Cc1nc(N2CCN(c3ccccn3)CC2)c2c(C)c(C(=O)Nc3c(C)cc(Br)cc3C)sc2n1 | 2 | 0 | 20 | -7 | 2 | 19*
Cc1cc2c(C)cc(=O)[nH]c2cc1NC(=O)CCl | -2 | 10 | 12 | 1 | 3 | 3
Cc1nnc(C)n1/N=C/c1cc(Br)ccc1O | -3 | 66* | 1 | -7 | 1 | 3
COc1ccc(C(=O)NCc2nnc(SCC(=O)N3CCCC3)o2)cc1 | 6 | -2 | 1 | 7 | 0 | 2
COc1cc(CNC2CCCCCC2)cc(OC)c1O | -7 | 7 | -17 | -18 | 2 | -1
COc1cccc(N2C(=O)Nc3ccc(Br)cc3C2(O)C(=O)NCCN(C)C)c1 (configuration not stated) | -2 | 8 | -3 | -20 | 1 | 0
Cc1cc(C(=O)NNS(=O)(=O)c2cc(C(=O)O)ccc2Cl)c(C)n1-c1ccccc1 | -6 | 1 | . | . | 2 | .
CC(Sc1nnc(-c2ccccc2F)n1C)C(=O)NC1CCCCC1 (configuration not stated) | -7 | -1 | . | . | -2 | .
COc1ccc(NC2=Nc3ccccc3N3C2=Nc2c(c(C)nn2-c2ccc(C)cc2)C3c2cccnc2)cc1 (configuration not stated) | -5 | -5 | 3 | -8 | -1 | 2
COC(=O)c1ccc2c(=O)[nH]c(COC(=O)c3[nH]c(C)c(C(C)=O)c3C)nc2c1 | 3 | 72* | . | . | . | .
COc1cccc(-c2cc3nc(C)cc(N4CCN(C(=O)c5ccoc5)CC4)n3n2)c1 | . | 32 | . | . | . | .
O=C(N/N=C/c1ccc([N+](=O)[O-])o1)c1cc(-c2cccc(Br)c2)nc2ccccc12 | -5 | -4 | 63* | 1 | 5 | 0
Fc1ccc(CN2CCCN(Cc3nc(-c4ccc5c(c4)OCO5)no3)CC2)cc1 | 12 | -2 | 67* | 0 | 2 | 6
CCn1c(SCCN2CCCCC2)nc2c1c(=O)n(C)c(=O)n2C | . | 4 | . | . | . | .
COC(=O)c1sc(NC(=O)c2c(C)noc2C)nc1C | -4 | 5 | -3 | 3 | 2 | -1
